PubChem BioAssay AID493080 (Broad Institute, 2011)
Values joined by “and” are separate entries in the source; they are usually repeats but may differ in a detail not shown here. Equal entries are not always repeated. Active and inactive are the calls of the source.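 How the source made its calls: active means growth inhibition with fitted AC50 no more than ten times the top valid dose; inconclusive means flat fit at 30 to 70% inhibition, or bad fit; inactive means the rest, including rises in signal.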

test system: not listed separately; test: Candida CaCi-2 inhibition with fluconazole present – dry powder retest, set 3, confirmation (AID 493080); conditions: C. albicans CaCi-2 + fluconazole, Alamar Blue growth, 48 h; at 1.2 µM (top of the series)
Procedure, shortened: (§1)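 Test system: fluconazole-resistant Candida albicans clinical isolate CaCi-2; Quantity: inoculum A600 0.00015; Buffer or medium: RPMI medium, MOPS-buffered; Probe or stimulus: fluconazole 8 µg/mL; Dosing: pin-transferred compounds; Times: 48 h compound exposure, 37 °C, then Alamar Blue 2 h; Detection: Alamar Blue fluorescence, excitation 544 nm, emission 590 nm; Benchmarks: geldanamycin as positive control.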

**Q.** With `COc1ccc2c(c1)c1nc3n(c(=O)c1n2CC(=O)N1CCC(C)CC1)CCS3` as the compound, how does the activity change, negative = inhibition read?
**A.** 15.5% (inactive)

same assay, conditions: C. albicans CaCi-2 + fluconazole, Alamar Blue growth, 48 h; at 12 µM (top of the series)

**Q.** For `O=C(c1ccccc1Cl)N1CCN(c2ccccn2)CC1`, which activity change, negative = inhibition is on record?
**A.** 8.16% (inactive)

**Q.** For `O=C(c1cccc(Cl)c1)N1CCN(c2ccccn2)CC1`, which activity change, negative = inhibition is on record?
**A.** 8.07% (inactive)

**Q.** For `CCOC(=O)c1nn(Cc2ccc(Cl)cc2)c2ccccc12`, which activity change, negative = inhibition is on record?
**A.** 4.97% (inactive)

**Q.** With `N#Cc1ccc(C(=O)N2CCN(c3ccccn3)CC2)cc1` as the compound, how does the activity change, negative = inhibition read?
**A.** -16.1% (inactive)

**Q.** With `CNC(=O)Cn1nc(-c2ccccc2)c2ccccc21` as the compound, how does the activity change, negative = inhibition read?
**A.** 10.1% (inactive)

**Q.** Which activity change, negative = inhibition does the source give for `O=C(Cn1nc(-c2ccccc2)c2ccccc21)NCc1ccc(Cl)cc1` here?
**A.** -6.29% (inactive)

**Q.** For `c1ccc(-c2n[nH]c3ccccc23)cc1`, which activity change, negative = inhibition is on record?
**A.** 24.5% (inactive)

**Q.** For `O=C(Cn1nc(C(=O)N2CCCCC2)c2ccccc21)N1CCOCC1`, which activity change, negative = inhibition is on record?
**A.** -6.13% (inactive)

**Q.** Which activity change, negative = inhibition does the source give for `N#Cc1cccc(N2CCN(C(=O)c3ccc(Cl)cc3)CC2)n1` here?
**A.** 0.43% (inactive)

**Q.** With `O=C(Cn1nc(-c2ccccc2)c2ccccc21)N1CCc2ccccc2C1` as the compound, how does the activity change, negative = inhibition read?
**A.** 3.01% (inactive)

**Q.** Which activity change, negative = inhibition does the source give for `COc1ccc2c(c1)c1nc3n(c(=O)c1n2CC(=O)N1CCC(Cc2ccccc2)CC1)CCS3` here?
**A.** -1.27% (inactive)

**Q.** With `CCOC(=O)c1c2ccccc2nn1Cc1ccc(Cl)cc1` as the compound, how does the activity change, negative = inhibition read?
**A.** 17.8% (inactive)

**Q.** Which activity change, negative = inhibition does the source give for `O=C(Cn1nc(-c2ccccc2)c2cc(Cl)ccc21)N1CCOCC1` here?
**A.** -1.59% (inactive)

**Q.** With `O=C(O)Cn1nc(-c2ccccc2)c2ccccc21` as the compound, how does the activity change, negative = inhibition read?
**A.** -8.71% (inactive)

**Q.** Which activity change, negative = inhibition does the source give for `O=C(O)c1nn(Cc2ccc(Cl)cc2)c2ccccc12` here?
**A.** -7.95% (inactive)

**Q.** With `CCCNC(=O)Cn1nc(-c2ccccc2)c2ccccc21` as the compound, how does the activity change, negative = inhibition read?
**A.** 26.9% (inactive)

**Q.** Which activity change, negative = inhibition does the source give for `CC(C)C(=O)N1CCN(c2ccccn2)CC1` here?
**A.** 6.09% (inactive)

**Q.** With `COC(=O)Cn1c(-c2ccccc2)nc2ccccc21` as the compound, how does the activity change, negative = inhibition read?
**A.** -5.95% (inactive)

**Q.** For `O=C(C1CCCCC1)N1CCN(c2ccccn2)CC1`, which activity change, negative = inhibition is on record?
**A.** -20.7% (inactive)

**Q.** For `O=C(c1ccc(Cl)cc1)N1CCN(c2cccc(C(F)(F)F)n2)CC1`, which activity change, negative = inhibition is on record?
**A.** -1.86% (inactive)

**Q.** Which activity change, negative = inhibition does the source give for `N#Cc1cccnc1N1CCN(C(=O)c2ccc(Cl)cc2)CC1` here?
**A.** -11.5% (inactive)

**Q.** For `COCCC(=O)N1CCN(c2ccccn2)CC1`, which activity change, negative = inhibition is on record?
**A.** -0.956% (inactive)

**Q.** For `O=C(Cn1c2ccccc2c2nc3n(c(=O)c21)CCCS3)c1ccc(F)cc1`, which activity change, negative = inhibition is on record?
**A.** 3.71% (inactive)

**Q.** With `O=C(Cn1c2ccccc2c2nc3n(c(=O)c21)CCS3)NCCc1ccc(Cl)cc1` as the compound, how does the activity change, negative = inhibition read?
**A.** -0.805% (inactive)

**Q.** Which activity change, negative = inhibition does the source give for `Cc1cccc(N2CCN(C(=O)c3ccc(Cl)cc3)CC2)n1` here?
**A.** -17.4% (inactive)

**Q.** Which activity change, negative = inhibition does the source give for `COC(=O)Cn1nc(C)c2ccccc21` here?
**A.** -1.03% (inactive)

**Q.** Which activity change, negative = inhibition does the source give for `CCCCC(=O)N1CCN(c2ccccn2)CC1` here?
**A.** -2.66% (inactive)

**Q.** Which activity change, negative = inhibition does the source give for `CCCNC(=O)Cn1nc(-c2ccccc2)c2cc(Cl)ccc21` here?
**A.** 27.1% (inactive)

test system: C. albicans CaCi-2 + fluconazole, Alamar Blue growth, 48 h; test: as above; conditions: not given
Procedure, shortened: as §1

**Q.** For `O=C(Cn1c2ccccc2c2nc3n(c(=O)c21)CCS3)N1CCCCC1`, which AC50 is on record?
**A.** 2080 nM

**Q.** For `O=c1c2[nH]c3ccc(F)cc3c2nc2n1CCS2`, which AC50 is on record?
**A.** 2960 nM

**Q.** With `O=C(Cn1c2ccc(F)cc2c2nc3n(c(=O)c21)CCS3)N1CCCC1` as the compound, how does the AC50 read?
**A.** 532 nM

**Q.** Which AC50 does the source give for `COc1ccnc(N2CCN(C(=O)c3ccc(Cl)cc3)CC2)c1` here?
**A.** > 12000 nM (inactive)

**Q.** With `CCN(CC)C(=O)Cn1c2ccccc2c2nc3n(c(=O)c21)CCS3` as the compound, how does the AC50 read?
**A.** 1670 nM and 1820 nM

**Q.** For `COC(=O)Cn1nc(-c2ccc(C)cc2)c2ccccc21`, which AC50 is on record?
**A.** 8980 nM

**Q.** For `O=C(Cn1c2ccccc2c2nc3n(c(=O)c21)CCS3)N1CCCC1`, which AC50 is on record?
**A.** 837 nM and 2700 nM

**Q.** For `O=C(Cn1c2ccc(F)cc2c2nc3n(c(=O)c21)CCS3)N1CCCCC1`, which AC50 is on record?
**A.** 384 nM

**Q.** Which AC50 does the source give for `O=C(Cn1c2ccccc2c2nc3n(c(=O)c21)CCS3)N1CCOCC1` here?
**A.** 2660 nM

**Q.** With `O=c1c2[nH]c3ccccc3c2nc2n1CCS2` as the compound, how does the AC50 read?
**A.** 8160 nM

**Q.** With `O=C(c1ccc(Cl)cc1)N1CCN(c2nc3ccccc3o2)CC1` as the compound, how does the AC50 read?
**A.** 12100 nM

**Q.** With `CC1CCN(C(=O)Cn2c3ccc(F)cc3c3nc4n(c(=O)c32)CCCS4)CC1` as the compound, how does the AC50 read?
**A.** 2090 nM

**Q.** Which AC50 does the source give for `O=C(c1ccc(Cl)cc1)N1CCN(c2nc3ccccc3s2)CC1` here?
**A.** 4120 nM

**Q.** With `O=C(c1ccc(F)cc1)N1CCN(c2ccccn2)CC1` as the compound, how does the AC50 read?
**A.** > 12000 nM (inactive)

**Q.** With `O=C(c1ccc(Cl)cc1)N1CCN(c2ccc(C(F)(F)F)cn2)CC1` as the compound, how does the AC50 read?
**A.** > 12000 nM (inactive)

**Q.** With `CC1CCN(C(=O)Cn2c3ccccc3c3nc4n(c(=O)c32)CCCS4)CC1` as the compound, how does the AC50 read?
**A.** 11000 nM

**Q.** With `CC1CCN(C(=O)Cn2c3ccccc3c3nc4n(c(=O)c32)CCS4)CC1` as the compound, how does the AC50 read?
**A.** 2200 nM

**Q.** With `O=C(Cn1c2ccc(F)cc2c2nc3n(c(=O)c21)CCS3)N1CCCCCC1` as the compound, how does the AC50 read?
**A.** 1360 nM

**Q.** With `COC(=O)Cn1nc(-c2ccccc2)c2cc(Cl)ccc21` as the compound, how does the AC50 read?
**A.** 8100 nM

**Q.** For `CCN(CC)C(=O)Cn1c2ccc(F)cc2c2nc3n(c(=O)c21)CCS3`, which AC50 is on record?
**A.** 685 nM

**Q.** For `COC(=O)Cn1nc(-c2ccccc2)c2ccccc21`, which AC50 is on record?
**A.** 2110 nM
